These results are taken from paper PMC4872822 (Journal of medicinal chemistry, 2015).

The target of data set [1] is T1, h-15-LOX-1 (Homo sapiens, UniProt P16050).
T1 sequence (P16050 1-662): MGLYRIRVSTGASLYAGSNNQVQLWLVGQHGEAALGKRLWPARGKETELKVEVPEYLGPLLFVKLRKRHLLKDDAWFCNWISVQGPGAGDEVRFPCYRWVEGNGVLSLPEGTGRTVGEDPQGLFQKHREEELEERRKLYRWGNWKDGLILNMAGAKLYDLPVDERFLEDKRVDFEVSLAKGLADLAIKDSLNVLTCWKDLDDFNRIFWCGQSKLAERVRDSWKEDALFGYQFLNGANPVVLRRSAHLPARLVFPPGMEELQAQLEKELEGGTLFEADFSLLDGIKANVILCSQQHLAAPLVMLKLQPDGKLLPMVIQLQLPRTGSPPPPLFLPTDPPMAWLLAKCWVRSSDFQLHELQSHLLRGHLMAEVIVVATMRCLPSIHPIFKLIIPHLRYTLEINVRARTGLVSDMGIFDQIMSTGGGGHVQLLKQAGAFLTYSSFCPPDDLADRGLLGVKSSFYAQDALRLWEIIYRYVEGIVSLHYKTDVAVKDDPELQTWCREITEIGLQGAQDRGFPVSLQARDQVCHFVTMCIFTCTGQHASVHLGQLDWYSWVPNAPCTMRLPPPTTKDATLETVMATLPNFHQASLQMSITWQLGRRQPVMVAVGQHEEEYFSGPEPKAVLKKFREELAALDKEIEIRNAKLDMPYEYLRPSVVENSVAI
Description: Human 15-LOX-1 screening UV assay. The class given is biochemical. The note with it: for h-15-LOX-1 inhibition (result in words): SAR comparison, Figure 3, up to 50 μM.

Data set [2] concerns interleukin expression in precision-cut lung slices (PCLS). Description: Gene expression by RT-qPCR in LPS/IFNγ-stimulated precision-cut lung slices. The format is cell-based, mouse. The note with it: 20 h with 10 μM linoleic acid, LPS/IFNγ last 4 h. For orientation: Real-time PCR tracks product formation cycle by cycle.
Data set [3] deals with interleukin expression in RAW 264.7 cells. Description: Gene expression by RT-qPCR in LPS/IFNγ-stimulated RAW 264.7 cells. The class given is cell-based, murine. The settings on record: RAW 264.7, 20 h with 10 μM linoleic acid, LPS/IFNγ last 4 h. Put shortly:
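Murine macrophages (passage 7–16) in DMEM-GlutaMAX with 10% heat-inactivated FBS, extra 2 mM GlutaMAX and penicillin/streptomycin at 37 °C, 5% CO2, seeded at 20,000 cells/cm2 one day before. Test compound 1–500 nM (final) with 10 μM linoleic acid for 20 h; 10 ng/ml LPS and IFNγ for the last 4 h. Cells were DPBS-washed and total RNA isolated for RT-qPCR. Results are fold change versus the LPS/IFNγ/linoleic acid control.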

Data set [4] has as its system precision-cut lung slices (PCLS). The settings on record: LDH release, 1-500 nM with 10 μM linoleic acid for 20 h.
Data set [5] has as its system interleukin-12 (IL-12). The settings on record: after stimulation with LPS; cited from earlier work.

For the compound `CCOC(=O)c1c(C=O)c2ccc(Cl)cc2n1C` [Compound 3, Ethyl 6-chloro-3-formyl-1-methyl-1H-indole-2-carboxylate], the inhibition (as a rule, the relative decrease from the control value, in per cent) at 50 µM in data set [1] (read-out: inhibition of the enzyme activity at 50 μM) was below 50%.

As for `O=Cc1c(Cl)[nH]c2cc(Cl)ccc12` [Compound 4], the “h-15-LOX-1 inhibition (result in words)” value in data set [1] was “inactive”.

As to `O=Cc1c[nH]c2cc(Cl)ccc12` [Compound 5], in data set [1], the “h-15-LOX-1 inhibition (result in words)” value is “inactive”.

In the case of `O=Cc1c(C(=O)O)[nH]c2cc(Cl)ccc12` [Compound 7, 6-chloro-3-formyl-1H-indole-2-carboxylic acid], the “h-15-LOX-1 inhibition (result in words)” value in data set [1] is “inactive”.

As to `CC(C)(C)OC(=O)c1cc2ccc(Cl)cc2[nH]1` [Compound 8, tert-butyl 6-chloro-1H-indole-2-carboxylate], the “h-15-LOX-1 inhibition (result in words)” value in data set [1] is “inactive”.

Consider `CCOC(=O)c1[nH]c2cc(Cl)ccc2c1C(=O)C[C@@H](C)CCCC(C)C` [Compound 14d, (S)-ethyl 6-chloro-3-(3,7-dimethyloctanoyl)-1H-indole-2-carboxylate], for which, in data set [2], the IL-1β gene expression entry was “small but significant downregulation”, the IL-6 gene expression entry is listed as “small but significant downregulation”, the IL-10 gene expression result is listed as “upregulated” and the IL-12 gene expression entry is recorded as “remained unchanged”. Further, in data set [3], the IL-1β gene expression entry is given as “did not change”, the IL-6 gene expression entry is reported as “did not change” and the IL-12 gene expression result is “did not change”. Moreover, the “concentration not affecting PCLS viability” value in data set [4] is recorded as at most 500 nM.

In the case of `c1ccc2c(c1)SCc1c-2[nH]c2ccccc12` [PD-146176], the “effect on interleukin-12 (IL-12)” value in data set [5] is reported as “downregulation of interleukin-12 (IL-12)”.
